ChEMBL document CHEMBL1148234, “Tricyclic pyridones as functionally selective human GABAA alpha 2/3 receptor-ion channel ligands” (Bioorg Med Chem Lett, 2004)

How the values were obtained:
[1] = biological target: T1, GABA-A receptor; alpha-1/beta-3/gamma-2 (Homo sapiens, UniProt P14867+P18507+P28472); experiment: Binding affinity at human recombinant gamma-aminobutyric-acid A receptor alpha-1-beta-3-gamma-2 expressed in L(tk) cells by [3H]Ro-151788 displacement.; type: cell-based
T1 sequence (P14867 whole entry): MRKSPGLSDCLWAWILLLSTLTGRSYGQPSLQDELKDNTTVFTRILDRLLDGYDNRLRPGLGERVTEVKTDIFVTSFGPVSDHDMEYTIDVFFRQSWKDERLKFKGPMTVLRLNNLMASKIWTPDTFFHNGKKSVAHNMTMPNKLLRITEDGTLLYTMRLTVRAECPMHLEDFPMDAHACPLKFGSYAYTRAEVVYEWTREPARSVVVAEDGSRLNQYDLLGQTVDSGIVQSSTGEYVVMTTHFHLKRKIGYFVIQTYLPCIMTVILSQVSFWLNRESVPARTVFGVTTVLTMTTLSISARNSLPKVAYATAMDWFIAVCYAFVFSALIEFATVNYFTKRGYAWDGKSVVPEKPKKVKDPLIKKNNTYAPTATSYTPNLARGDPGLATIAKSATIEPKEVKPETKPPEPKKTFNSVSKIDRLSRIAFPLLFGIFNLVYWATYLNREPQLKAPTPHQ
T1 sequence (P18507 whole entry): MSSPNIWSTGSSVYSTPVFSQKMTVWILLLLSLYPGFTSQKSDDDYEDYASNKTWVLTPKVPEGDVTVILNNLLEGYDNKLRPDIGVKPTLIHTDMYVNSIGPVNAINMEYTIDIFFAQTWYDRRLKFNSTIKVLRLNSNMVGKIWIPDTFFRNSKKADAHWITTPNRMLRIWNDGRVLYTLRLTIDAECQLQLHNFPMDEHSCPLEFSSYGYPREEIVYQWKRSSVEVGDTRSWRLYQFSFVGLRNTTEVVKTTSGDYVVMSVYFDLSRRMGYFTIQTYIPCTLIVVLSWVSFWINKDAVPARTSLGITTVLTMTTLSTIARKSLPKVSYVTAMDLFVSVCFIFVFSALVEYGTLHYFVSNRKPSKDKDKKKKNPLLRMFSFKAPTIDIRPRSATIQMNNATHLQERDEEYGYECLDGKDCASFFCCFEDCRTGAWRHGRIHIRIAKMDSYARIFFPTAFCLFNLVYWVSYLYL
T1 sequence (P28472 whole entry): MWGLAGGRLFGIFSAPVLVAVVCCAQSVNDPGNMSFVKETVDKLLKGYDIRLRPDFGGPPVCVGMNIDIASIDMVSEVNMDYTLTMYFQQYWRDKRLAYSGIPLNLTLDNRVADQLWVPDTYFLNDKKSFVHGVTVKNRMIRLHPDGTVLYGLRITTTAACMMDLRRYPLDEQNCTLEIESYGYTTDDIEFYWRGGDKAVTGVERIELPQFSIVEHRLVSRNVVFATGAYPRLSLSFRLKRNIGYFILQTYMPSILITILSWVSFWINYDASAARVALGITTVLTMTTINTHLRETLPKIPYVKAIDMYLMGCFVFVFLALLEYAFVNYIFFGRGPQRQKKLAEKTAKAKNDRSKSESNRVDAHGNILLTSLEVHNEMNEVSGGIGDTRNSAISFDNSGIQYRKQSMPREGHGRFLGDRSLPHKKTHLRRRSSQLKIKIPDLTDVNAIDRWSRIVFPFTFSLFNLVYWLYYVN
Outline: (§1)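 Human recombinant GABAA receptors (α1 or α3 with β3γ2) stably expressed in L(tk⁻) cells; affinity measured as displacement of [³H]Ro15-1788. Values are mean±SD of 2–10 separate determinations.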

[2] = biological target: T2, Gamma-aminobutyric acid receptor subunit alpha-3 (Homo sapiens) (UniProt P34903); experiment: Efficacy at Gamma-aminobutyric acid A receptor, alpha 3-ion channel relative to chlorodiazepoxide.
T2 sequence (whole entry): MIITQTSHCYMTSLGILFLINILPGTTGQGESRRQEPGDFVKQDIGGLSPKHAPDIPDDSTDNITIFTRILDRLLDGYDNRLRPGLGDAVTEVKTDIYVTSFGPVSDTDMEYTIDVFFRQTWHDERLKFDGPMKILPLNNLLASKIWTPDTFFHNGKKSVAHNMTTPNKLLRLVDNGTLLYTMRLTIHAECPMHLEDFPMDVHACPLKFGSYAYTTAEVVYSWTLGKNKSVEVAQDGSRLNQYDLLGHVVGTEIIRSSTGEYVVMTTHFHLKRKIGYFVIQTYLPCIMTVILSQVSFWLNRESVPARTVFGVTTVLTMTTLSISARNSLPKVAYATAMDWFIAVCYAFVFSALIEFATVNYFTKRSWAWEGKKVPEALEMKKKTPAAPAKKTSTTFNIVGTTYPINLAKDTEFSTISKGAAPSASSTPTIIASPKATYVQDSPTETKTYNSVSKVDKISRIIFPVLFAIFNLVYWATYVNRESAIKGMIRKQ
Outline: (§2)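 Human recombinant GABAA receptors, α1 or α3 with β3γ2, stably expressed in L(tk⁻) cells. Chloride ion flux modulated by test compound at approximately 1000×Ki, in the presence of GABA at an EC20-equivalent concentration. Efficacy expressed relative to full agonist chlordiazepoxide (=1.0), from at least seven independent experiments; some compounds measured instead by whole-cell patch-clamp current at GABA EC20.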

[3] = biological target: T3, GABA-A receptor; alpha-3/beta-3/gamma-2 (Homo sapiens, UniProt P18507+P28472+P34903); experiment: Binding affinity at human recombinant gamma-aminobutyric-acid A receptor alpha-3-beta-3-gamma-2 expressed in L(tk) cells by [3H]Ro-151788 displacement.; type: cell-based; outline: as §1
T3 sequence (P18507 whole entry): T1 sequence (P18507 whole entry)
T3 sequence (P28472 whole entry): T1 sequence (P28472 whole entry)
T3 sequence (P34903 whole entry): T2 sequence (whole entry)

[4] = biological target: T4, Gamma-aminobutyric acid receptor subunit alpha-1 (Homo sapiens) (UniProt P14867); experiment: Efficacy at gamma-aminobutyric acid A receptor, alpha 1-ion channel relative to chlorodiazepoxide.; outline: as §2
T4 sequence (whole entry): T1 sequence (P14867 whole entry)

[5] = Oral bioavailability in dog; type: ADME, organism-based, Canis lupus familiaris; conditions: in vivo
[6] = Oral bioavailability in rat; type: ADME, organism-based; conditions: in vivo
[7] = biological target: Gamma-aminobutyric acid receptor subunit alpha-4 (Homo sapiens, UniProt P48169); experiment: Displacement of [3H]Ro-151788 from human GABA-A receptor alpha4 subunit expressed in L(tk) cells; type: cell-based
[8] = biological target: Gamma-aminobutyric acid receptor subunit alpha-6 (Homo sapiens, UniProt Q16445); experiment: Displacement of [3H]Ro-151788 from human GABA-A receptor alpha6 subunit expressed in L(tk) cells; type: cell-based
[9] = biological target: T5, Gamma-aminobutyric acid receptor subunit alpha-5 (Homo sapiens, UniProt P31644); experiment: Displacement of [3H]-Ro-15-1788 from human GABA-A receptor alpha5 subunit expressed in L(tk) cells; type: cell-based
T5 sequence (P31644 whole entry): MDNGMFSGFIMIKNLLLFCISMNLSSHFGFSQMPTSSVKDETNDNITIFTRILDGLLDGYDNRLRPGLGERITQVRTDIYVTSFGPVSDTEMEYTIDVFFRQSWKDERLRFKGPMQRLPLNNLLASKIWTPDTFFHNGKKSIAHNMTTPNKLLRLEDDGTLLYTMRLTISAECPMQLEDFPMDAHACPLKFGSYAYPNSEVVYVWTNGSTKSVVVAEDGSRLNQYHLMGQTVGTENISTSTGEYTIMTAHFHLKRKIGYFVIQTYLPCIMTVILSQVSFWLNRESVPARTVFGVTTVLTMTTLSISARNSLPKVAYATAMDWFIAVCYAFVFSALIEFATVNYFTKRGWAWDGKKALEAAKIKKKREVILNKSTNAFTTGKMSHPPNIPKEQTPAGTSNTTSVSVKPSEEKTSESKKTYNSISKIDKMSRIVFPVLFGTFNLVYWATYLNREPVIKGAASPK

[10] = biological target: T6, Gamma-aminobutyric acid receptor subunit alpha-2 (Homo sapiens, UniProt P47869); experiment: Displacement of [3H]Ro-151788 from human GABA-A receptor alpha2 subunit expressed in L(tk) cells; type: cell-based
T6 sequence (P47869 whole entry): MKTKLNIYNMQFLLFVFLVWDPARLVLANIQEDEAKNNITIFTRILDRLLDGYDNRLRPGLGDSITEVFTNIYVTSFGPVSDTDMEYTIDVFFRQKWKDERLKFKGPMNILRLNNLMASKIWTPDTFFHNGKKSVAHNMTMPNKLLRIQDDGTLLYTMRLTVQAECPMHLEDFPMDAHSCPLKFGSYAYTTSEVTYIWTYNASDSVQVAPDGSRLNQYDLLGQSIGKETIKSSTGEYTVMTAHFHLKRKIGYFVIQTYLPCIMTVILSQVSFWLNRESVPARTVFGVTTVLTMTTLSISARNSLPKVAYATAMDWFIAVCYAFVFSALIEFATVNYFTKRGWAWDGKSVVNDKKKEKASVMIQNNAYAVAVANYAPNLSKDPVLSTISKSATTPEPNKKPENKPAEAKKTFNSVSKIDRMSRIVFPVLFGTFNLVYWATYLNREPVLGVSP

[11] = biological target: T1, GABA-A receptor; alpha-1/beta-3/gamma-2; experiment: Displacement of [3H]Ro-151788 from human GABA-A receptor alpha-1-beta-3-gamma-2 subunits expressed in L(tk) cells; type: cell-based; outline: as §1

Chain of Gamma-aminobutyric acid receptor subunit alpha-4 (P48169 whole entry): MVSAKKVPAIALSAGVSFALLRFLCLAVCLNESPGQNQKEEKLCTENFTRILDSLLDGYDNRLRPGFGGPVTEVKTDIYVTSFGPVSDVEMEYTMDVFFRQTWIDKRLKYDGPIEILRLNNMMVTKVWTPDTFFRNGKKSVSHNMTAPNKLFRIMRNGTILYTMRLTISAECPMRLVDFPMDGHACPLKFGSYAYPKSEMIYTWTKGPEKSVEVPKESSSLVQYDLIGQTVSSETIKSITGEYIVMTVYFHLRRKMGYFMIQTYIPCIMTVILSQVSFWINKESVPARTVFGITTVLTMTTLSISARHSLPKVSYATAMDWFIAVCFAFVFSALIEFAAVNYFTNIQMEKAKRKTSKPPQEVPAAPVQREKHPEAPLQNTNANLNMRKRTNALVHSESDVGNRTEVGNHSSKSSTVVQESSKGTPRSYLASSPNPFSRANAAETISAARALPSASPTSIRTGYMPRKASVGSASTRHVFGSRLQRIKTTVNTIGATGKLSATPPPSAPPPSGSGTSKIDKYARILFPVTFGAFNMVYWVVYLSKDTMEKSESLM
Chain of Gamma-aminobutyric acid receptor subunit alpha-6 (Q16445 whole entry): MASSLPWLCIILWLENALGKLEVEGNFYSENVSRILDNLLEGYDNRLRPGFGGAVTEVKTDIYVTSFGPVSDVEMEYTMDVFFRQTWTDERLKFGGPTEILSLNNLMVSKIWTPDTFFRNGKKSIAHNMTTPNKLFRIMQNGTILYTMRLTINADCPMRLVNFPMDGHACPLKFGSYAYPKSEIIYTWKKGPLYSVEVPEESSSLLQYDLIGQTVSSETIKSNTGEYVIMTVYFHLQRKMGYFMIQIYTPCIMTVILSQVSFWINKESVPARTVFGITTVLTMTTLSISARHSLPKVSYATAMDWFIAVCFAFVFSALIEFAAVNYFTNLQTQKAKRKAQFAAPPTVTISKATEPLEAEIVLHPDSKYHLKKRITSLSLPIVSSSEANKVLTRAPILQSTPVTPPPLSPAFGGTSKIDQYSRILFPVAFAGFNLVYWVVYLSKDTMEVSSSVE

Row | Ki [1] [nM] | Efficacy [2] | Ki [3] [nM] | Efficacy [4] | bioavailability [5] [%] | bioavailability [6] [%] | Ki [7] [nM] | Ki [8] [nM] | Ki [9] [nM] | Ki [10] [nM] | Ki [11] [nM] | Structure (SMILES)
1 | 5.3 | -0.02 | 2.4 | -0.16 |  |  |  |  |  |  |  | Cc1csc(-c2cc(-c3cccnc3)c3n(c2=O)CCCc2ccncc2-3)n1
2 | 7.8 | 0.41 | 4.2 | -0.21 |  |  |  |  |  |  |  | Cc1csc(-c2cc(-c3ccc[nH]3)c3n(c2=O)CCCc2ccncc2-3)n1
3 | 10 | 0.47 | 20 | 0.29 |  |  |  |  |  |  |  | Cc1csc(-c2cc(-c3ccn(C)n3)c3n(c2=O)CCCc2ccncc2-3)n1
4 | 5.4 | 0.39 | 3.1 | -0.04 |  |  |  |  |  |  |  | Cc1csc(-c2cc(-c3ccc(C#N)cc3)c3n(c2=O)CCCc2ccncc2-3)n1
5 | 5 | 0.48 | 3 | 0.56 |  |  |  |  |  |  |  | Cc1csc(-c2cc(-c3ccccc3F)c3n(c2=O)CCCc2ccncc2-3)n1
6 | 8.3 | 0.2 | 5 | -0.41 |  |  |  |  |  |  |  | Cc1csc(-c2cc(-c3ccnnc3)c3n(c2=O)CCCc2ccncc2-3)n1
7 | 1.3 | 0.45 | 0.5 | 0 | 20 | 28 | 27.9 | 65.9 | > 33.3 |  |  | Cc1csc(-c2cc(-c3ccncc3)c3n(c2=O)CCCc2ccncc2-3)n1
8 | 0.7 | 0.32 | 0.4 | 0.1 |  |  |  |  |  | 0.3 |  | Cc1csc(-c2cc(-c3ccccc3)c3n(c2=O)CCCc2ccncc2-3)n1
9 | 12.2 | 0.32 | 8.5 | 0.03 |  |  |  |  |  |  |  | Cc1csc(-c2cc(-c3ccncn3)c3n(c2=O)CCCc2ccncc2-3)n1
10 |  | 0.26 | 0.4 | 0.17 |  |  |  |  |  |  | 0.2 | Cc1csc(-c2cc(-c3ccc(Cl)cc3)c3n(c2=O)CCCc2ccncc2-3)n1
11 | > 33 |  | > 33 |  |  |  |  |  |  |  |  | Cc1csc(-c2cc(-c3ccc4ccccc4c3)c3n(c2=O)CCCc2ccncc2-3)n1
12 | 4 | 0.46 | 3 | 0 |  |  |  |  |  |  |  | Cc1csc(-c2cc(-c3cccn3C)c3n(c2=O)CCCc2ccncc2-3)n1
13 | > 33 |  | > 33 |  |  |  |  |  |  |  |  | Cc1csc(-c2cc(-c3ccc(C(C)(C)C)cc3)c3n(c2=O)CCCc2ccncc2-3)n1
14 | 4.6 | 0.41 | 3.1 | -0.11 |  |  |  |  |  |  |  | Cc1csc(-c2cc(-c3c(C)noc3C)c3n(c2=O)CCCc2ccncc2-3)n1
15 | 26.1 | -0.44 | 17.3 | -0.33 |  |  |  |  |  |  |  | Cc1csc(-c2cc(-c3cccnn3)c3n(c2=O)CCCc2ccncc2-3)n1
16 | 3.9 | 0.05 | 4.4 | 0.04 |  |  |  |  |  |  |  | Cc1csc(-c2cc(-c3ccoc3)c3n(c2=O)CCCc2ccncc2-3)n1
17 | 21.1 | 0.16 | 9 | -0.03 |  |  |  |  |  |  |  | Cc1csc(-c2cc(-c3cncnc3)c3n(c2=O)CCCc2ccncc2-3)n1
18 | 1.5 | 0.36 | 1.2 | 0.08 |  |  |  |  |  |  |  | Cc1csc(-c2cc(-c3ccccc3C)c3n(c2=O)CCCc2ccncc2-3)n1
19 |  | -0.01 | 16.8 | -0.33 |  |  |  |  |  |  | 14.3 | Cc1csc(-c2cc(-c3nccn3C)c3n(c2=O)CCCc2ccncc2-3)n1
